We go through seven molecules from ChEMBL document CHEMBL4184227, “Surrogating and redirection of pyrazolo[1,5-a]pyrimidin-7(4H)-one core, a novel class of potent and selective DPP-4 inhibitors” (Bioorg Med Chem, 2018).

One may read the IC50 as the concentration needed to halve the response being measured.

The test system of data set [1] is Mus musculus. The data set can be described thus: Antidiabetic activity in ip dosed C57BL/6 mouse as reduction in blood glucose level administered as single dose pretreated for 30 mins followed by dextrose-challenge measured up to 2 hrs by IPGTT. It counts as functional, organism-based. In a few lines: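 Diabetic male mice (strain given as C57BL/6 and as BALB/c) received a single intraperitoneal dose of 1, 5 or 10 mg/kg, or saline as control, 30 min before an injected dextrose challenge (2 g/kg). Blood glucose was read at 0, 0.5, 1, 1.5 and 2 h, and glucose AUC was computed over 0–120 min; mean ± SD, n = 4.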

The next data set concerns the target Dipeptidyl peptidase 9 (Homo sapiens, UniProt Q86TI2). Nature of the data set: Inhibition of recombinant human DPP9 using H-Gly-Pro-AMC as substrate measured after 10 mins by fluorescence assay. An outline of the steps: (§1)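 Recombinant human DPP-8 or DPP-9 in 100 mM Tris-HCl, 100 mM NaCl, pH 7.8 was combined with inhibitor and H-Gly-Pro-AMC substrate (303 final). The mixture was incubated at 37 °C for 10 min, then fluorescence was read at ex 380/em 460 nm; values are means of three experiments.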

Data set [2] concerns HepG2. The data set can be described thus: Cytotoxicity against human HepG2 cells assessed as reduction in cell viability after 48 hrs by MTT assay. It counts as cell-based. The following applies: hepg2, 48 h. In a few lines: (§2)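 HepG2 cells in DMEM were exposed to compound in DMSO at 1–100 μM final, or DMSO alone as negative control, for 48 h. MTT (5 mg/ml, 20 µL) was then added for 6 h, the supernatant removed and the formazan dissolved in DMSO. Absorbance was read at 490 nm; viability is expressed versus control; mean ± SD, n=3.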

Data set [3] can be described thus: Cytotoxicity against human HepG2 cells assessed as cell viability at 100 uM after 48 hrs by MTT assay relative to control. The class given is cell-based. Particulars: read-out: Activity. In a few lines: as §2
(In general: Formazan colour is commonly taken as a measure of viable cells.)

The species named for data set [4] is Mus musculus. The data set can be described thus: animal or person. Particulars: C57BL/6, ip, read-out: MED.
A further data set addresses Dipeptidyl peptidase 8 (Homo sapiens, UniProt Q6V1X1). Nature of the data set: Inhibition of recombinant human DPP8 using H-Gly-Pro-AMC as substrate measured after 10 mins by fluorescence assay. In a few lines: as §1
Data set [5] has as its system HepG2. Nature of the data set: Cytotoxicity against human HepG2 cells assessed as reduction in cell viability at 100 uM after 48 hrs by MTT assay. It counts as cell-based. Particulars: hepg2, 48 h. An outline of the steps:
as §2

Dipeptidyl peptidase 8, sequence (Q6V1X1 whole entry): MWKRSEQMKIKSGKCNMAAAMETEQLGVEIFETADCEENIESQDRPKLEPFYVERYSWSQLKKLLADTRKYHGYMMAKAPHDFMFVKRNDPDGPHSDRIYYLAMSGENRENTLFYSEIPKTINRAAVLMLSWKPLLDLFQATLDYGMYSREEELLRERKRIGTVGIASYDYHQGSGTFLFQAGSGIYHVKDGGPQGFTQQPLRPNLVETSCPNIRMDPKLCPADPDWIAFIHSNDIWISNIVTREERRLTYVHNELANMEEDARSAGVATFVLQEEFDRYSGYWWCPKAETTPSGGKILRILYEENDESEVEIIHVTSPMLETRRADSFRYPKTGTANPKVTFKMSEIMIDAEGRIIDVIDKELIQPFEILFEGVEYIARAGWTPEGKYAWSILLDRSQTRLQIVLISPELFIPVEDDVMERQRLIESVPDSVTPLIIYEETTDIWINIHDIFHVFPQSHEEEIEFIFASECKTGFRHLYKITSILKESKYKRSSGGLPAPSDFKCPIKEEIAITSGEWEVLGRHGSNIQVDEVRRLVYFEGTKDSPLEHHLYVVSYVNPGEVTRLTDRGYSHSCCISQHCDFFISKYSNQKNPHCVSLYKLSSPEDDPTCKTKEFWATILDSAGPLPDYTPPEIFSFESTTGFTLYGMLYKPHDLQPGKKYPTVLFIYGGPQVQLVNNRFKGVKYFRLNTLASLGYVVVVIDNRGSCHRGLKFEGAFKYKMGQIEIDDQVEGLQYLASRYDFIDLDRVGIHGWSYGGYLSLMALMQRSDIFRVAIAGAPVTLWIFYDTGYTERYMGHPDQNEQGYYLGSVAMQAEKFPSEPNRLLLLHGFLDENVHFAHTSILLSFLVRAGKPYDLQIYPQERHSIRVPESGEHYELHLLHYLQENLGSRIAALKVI
Dipeptidyl peptidase 9, sequence (Q86TI2 whole entry): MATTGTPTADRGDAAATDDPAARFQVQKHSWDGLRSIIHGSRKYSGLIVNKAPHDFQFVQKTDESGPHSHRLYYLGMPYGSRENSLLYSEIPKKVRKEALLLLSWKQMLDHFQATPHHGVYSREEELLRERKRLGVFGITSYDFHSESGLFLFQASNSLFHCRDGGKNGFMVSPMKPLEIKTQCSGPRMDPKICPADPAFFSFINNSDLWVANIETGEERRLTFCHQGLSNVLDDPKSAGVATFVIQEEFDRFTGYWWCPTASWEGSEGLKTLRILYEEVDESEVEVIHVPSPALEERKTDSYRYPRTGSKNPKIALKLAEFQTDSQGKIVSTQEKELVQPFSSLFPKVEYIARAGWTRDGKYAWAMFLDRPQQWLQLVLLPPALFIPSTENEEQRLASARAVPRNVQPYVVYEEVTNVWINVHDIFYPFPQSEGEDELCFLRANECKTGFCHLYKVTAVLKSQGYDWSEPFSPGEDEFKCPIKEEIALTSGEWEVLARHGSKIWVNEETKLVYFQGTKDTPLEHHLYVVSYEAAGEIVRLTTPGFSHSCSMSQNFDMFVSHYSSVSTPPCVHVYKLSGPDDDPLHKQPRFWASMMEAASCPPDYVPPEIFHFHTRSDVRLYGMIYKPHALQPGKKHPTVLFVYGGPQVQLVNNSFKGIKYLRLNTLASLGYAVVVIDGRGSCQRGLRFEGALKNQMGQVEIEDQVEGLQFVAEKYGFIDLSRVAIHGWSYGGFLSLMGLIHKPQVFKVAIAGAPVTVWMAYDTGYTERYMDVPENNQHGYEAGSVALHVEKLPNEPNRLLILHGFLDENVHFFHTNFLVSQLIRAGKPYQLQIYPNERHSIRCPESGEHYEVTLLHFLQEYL

As to `N#Cc1ccccc1Cn1c(N2CCNCC2)cc(=O)n2nccc12`, the Activity entry with Mus musculus [1] and in the data set with HepG2 [2] was “Dose-dependent effect” throughout. The IC50 at Dipeptidyl peptidase 9 and at Dipeptidyl peptidase 8 was greater than 100 µM throughout. Also, the viability at 48 h, 100 µM in data set [3] was greater than 60%. Also, the minimal effective dose in the data set filed under Mus musculus [4] came out at 1 mg/kg.
On to `N#Cc1ccccc1Cn1c(N2CCC[C@@H](N)C2)cc(=O)n2nccc12`, for which the 50% inhibitory concentration (IC50) at Dipeptidyl peptidase 9 and at Dipeptidyl peptidase 8 was greater than 100 µM each time.
Consider `Cc1ccc(Cn2c(N3CCC[C@@H](N)C3)cc(=O)n3nccc23)cc1`, for which the IC50 on Dipeptidyl peptidase 9 and on Dipeptidyl peptidase 8 was greater than 100 µM each time.
On to `N#Cc1ccccc1Cc1c(Cl)nc2ccnn2c1N1CCC[C@@H](N)C1`, for which the IC50 on Dipeptidyl peptidase 9 and at Dipeptidyl peptidase 8 was greater than 100 µM in each case. The figures for the Activity result in the data set with HepG2 [2] and in the data set with HepG2 [5] were “Dose-dependent effect” and “Toxic”, respectively.
Regarding `O=c1cc(N2CCNCC2)n(Cc2ccccc2)c2ccnn12`, the IC50 at Dipeptidyl peptidase 9 and on Dipeptidyl peptidase 8 was greater than 100 µM in each case.
For `O=c1cc(N2CCNCC2)n(Cc2ccccc2[N+](=O)[O-])c2ccnn12`, the half-maximal inhibitory concentration (IC50) at Dipeptidyl peptidase 9 and at Dipeptidyl peptidase 8 was greater than 100 µM each time.
For `Cc1ccc(Cn2c(N3CCNCC3)cc(=O)n3nccc23)cc1`, the IC50 at Dipeptidyl peptidase 9 and on Dipeptidyl peptidase 8 was greater than 100 µM throughout.
